Bioassay records as filed in PubChem.
EBNA-1 inh: blocks EBNA-1 binding to DNA; EBNA-1 DNA binding, fluorescence polarization; inhibition, % at 14.8 µM; 0.34% of 300,000 active; AID 1950; in the data active means inhibition above about 28%
HCV core dimer: HCV core protein dimerization inhibition; TR-FRET GST/Flag-core106 dimerization, 1536-well; inhibition, % at 5 µM; 0.33% of 300,000 active;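 active means inhibition above the mean of all tested compounds plus 3 SD, set per screening campaign, cut at about 45% in these data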
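test system = GST/Flag-tagged HCV core106 proteins | probe or stimulus = Eu donor and XL665 acceptor anti-tag antibodies | times = compound-protein-antibody incubation 4 h at 22.5 °C | signal = TR-FRET, excitation 340 nm, emission 617 and 671 nm | measure = percent inhibition of core106 dimerization signal | controls = wells lacking GST-core106 and wells with excess unlabelled core106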
ZTA counter: counter-screen for EBNA-1 inhibitors: inhibitors of Epstein-Barr virus ZTA; P03206; inhibition, % at 11 µM; 0.15% of 320,000 active; ZTA-DNA binding, fluorescence polarization; in the data active means inhibition above about 33%
EBV gp42 inh: EBV gp42 inhibition | 0.42% of 220,000 active | inhibition, % (tested at 21.74 µM) | Fluorescence polarization binding assay, mP read-out; in the data active means inhibition above about 50%
Target sequence (Q1HVG2 whole entry, looked up): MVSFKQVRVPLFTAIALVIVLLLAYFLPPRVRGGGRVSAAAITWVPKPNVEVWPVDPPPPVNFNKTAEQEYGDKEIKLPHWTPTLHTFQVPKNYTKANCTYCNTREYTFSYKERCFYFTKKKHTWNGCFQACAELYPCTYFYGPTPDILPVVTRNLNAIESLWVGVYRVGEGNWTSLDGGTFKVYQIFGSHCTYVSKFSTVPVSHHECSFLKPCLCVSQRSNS
GPR7 antagonist: antagonists of human GPR7 (neuropeptides B/W receptor 1); P48145; GPR7-expressing cells, fluorescence antagonist assay; inhibition, % at 4.4 µM; 1.1% of 290,000 active; in the data active means inhibition above about 16%, passing the limit was not always enough;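 further: cells stimulated with the agonist NPW; 0% = agonist with vehicle and 100% = vehicle without agonist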
Target sequence (P48145 whole entry, looked up): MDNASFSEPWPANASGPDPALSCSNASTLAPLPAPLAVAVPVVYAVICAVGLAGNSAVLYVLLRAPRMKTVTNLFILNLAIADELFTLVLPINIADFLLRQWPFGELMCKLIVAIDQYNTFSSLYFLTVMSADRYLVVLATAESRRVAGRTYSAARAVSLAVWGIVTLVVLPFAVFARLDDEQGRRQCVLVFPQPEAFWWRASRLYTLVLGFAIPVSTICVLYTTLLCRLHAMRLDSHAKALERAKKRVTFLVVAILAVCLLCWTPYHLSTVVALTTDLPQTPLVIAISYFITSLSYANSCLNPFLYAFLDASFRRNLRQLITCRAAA
HCV NS3 hel inh: blocks Hepatitis C virus NS3 helicase unwinding; NS3 helicase DNA unwinding, Cy5 molecular beacon fluorescence; inhibition, % at 10.9 µM; 0.56% of 290,000 active; AID 1800;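 active means inhibition above the mean of all tested compounds plus 3 SD, set per campaign, cut at about 35% in these data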;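 further: 0% = DMSO wells and 100% = thioflavine S control wells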
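System: NS3 helicase fragment of HCV / Schedule: 1 h at 25 °C / Control set: DMSO alone as 0% and 110 µM thioflavine S as 100% / Reagent: Cy5/quencher beacon DNA duplex and ATP to start / Technique: Cy5 fluorescence / Replication: singlicate / Evaluation: % inhibition of end-to-start signal ratio versus controls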
NS3 hel confirm: confirmation of Hepatitis C virus NS3 helicase inhibitors; NS3 helicase DNA unwinding, Cy5 molecular beacon fluorescence; inhibition, % at 10.9 µM; shares compounds with HCV NS3 hel inh; 31% of 1,600 active;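 active means inhibition above the mean of all tested compounds plus 3 SD, cutoff set per campaign, cut at about 36% in these data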
FID counter trip: intercalator displacement, NS3 helicase counter-screen; shares compounds with HCV NS3 hel inh; AID 1945; DNA fluorescent intercalator displacement, fluorescence; inhibition, % at 7.9 µM; 4% of 1,600 active; in the data active means inhibition above about 37%;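 further: 0% = vehicle and 100% = reference compound; higher means more displacement of ethidium bromide from the DNA hairpin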
DNA FID DR: counter-screen for HCV NS3 helicase inhibitors: DNA intercalator displacement dose response | shares compounds with HCV NS3 hel inh | fluorescent intercalator displacement from DNA, fluorescence | IC50, µM | 120 tested, under 10 active; call rule not given here
GPR7 antag conf: human GPR7 antagonism, confirmation assay; AID 1952; 52% of 2,400 active; shares compounds with GPR7 antagonist; GPR7-expressing cells, calcium fluorescence antagonist mode; inhibition, % at 4.4 µM; in the data active means inhibition above about 24%;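 further: stimulated with the GPR7 agonist NPW; 0% = agonist plus vehicle and 100% = vehicle alone without agonist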
MCHR1 antagonist: counter-screen for GPR7 antagonists: antagonists of human MCHR1. inhibition, % at 4.4 µM. MCHR1-expressing cells, fluorescence antagonist assay. 62% of 2,400 active. shares compounds with GPR7 antagonist; in the data active means inhibition above about 22%;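 further: 0% = vehicle with agonist and 100% = vehicle without agonist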
An asterisk follows results filed as active; nt = not tested or not shown; + = active, no number. Rows were chosen to be rich in hits. Some 2.3% of all compounds tested hit in one or more screens of this group.

SMILES	EBNA-1 inh	HCV core dimer	ZTA counter	EBV gp42 inh	GPR7 antagonist	HCV NS3 hel inh	NS3 hel confirm	FID counter trip	GPR7 antag conf	MCHR1 antagonist	others
CCOC(=O)c1c(N)sc2c1CCC(C)C2 (centres undefined)	0	-1	0	-9	-16	43*	-15	-16	nt	nt
OC1(c2ccccc2)CCN(Cc2ccccc2)C2CCCCC21 (centres undefined)	-1	-9	-6	-22	34*	-5	nt	nt	23	21
COC(C/C=C\[C@H](O)[C@H](C)OCc1ccccc1)OC	1	-6	-9	nt	nt	nt	nt	nt	nt	nt
Nc1c(N2CCCC2)cc(Cl)c2nonc12	12	-5	12	11	-10	9	nt	nt	nt	nt
Clc1ccc2[nH]cc(-c3nnnn3-c3ccc4ccccc4c3)c2c1	6	12	11	-24	24	-6	nt	nt	nt	nt
CCC(C)[C@H](NC(=O)C1(c2ccccc2)CCN(C(=O)OC(C)(C)C)CC1)C(=O)N[C@@H](C(=O)O)c1ccccc1 (some centres undefined)	-1	2	4	nt	27*	47*	25	-18	1	2
Cc1ccc(C)c(/C=C/C(=O)c2ccccc(=O)c2O)c1	-1	5	3	-6	-5	38*	77*	16	nt	nt	DNA FID DR=>79
CNC(=O)c1cc(Oc2ccc(NC(=O)Nc3ccc(Cl)c(C(F)(F)F)c3)cc2)ccn1	nt	nt	23	nt	nt	nt	nt	nt	nt	nt
CCCOc1ccc(/C=C/c2[nH]c(=O)[nH]c(=O)c2[N+](=O)[O-])cc1OCC	-14	10	3	-70	-13	6	nt	nt	nt	nt
O=C(N/N=C/c1cc([N+](=O)[O-])ccc1O)c1cccc2ccccc12	-2	4	-3	nt	27*	40*	-25	3	5	7
Cc1ccc(CCNC(=O)CS(=O)Cc2nc(-c3ccccc3Cl)oc2C)cc1 (centres undefined)	-9	-7	-8	nt	2	7	nt	nt	nt	nt
O=C(N/N=C/c1ccccc1)c1ccc(NC(=O)c2ccc(F)cc2)cc1	-5	-1	-21	nt	9	38*	-9	1	nt	nt
Cc1ccc(-c2csc(NC(=O)c3ccc(Br)cc3)c2C(=O)O)cc1	2	20	-8	nt	40*	42*	69*	-1	62*	46*
Cc1nc2cc(-c3ccccc3)nn2c(C)c1CCC(=O)NC(C)c1ccc2c(c1)OCCO2 (centres undefined)	6	6	7	6	-1	-4	nt	nt	nt	nt
N#Cc1c(-c2cccs2)nc(SCc2ccc(Cl)cc2)[nH]c1=O	nt	nt	nt	1	-4	48*	60*	35	nt	nt
O=c1cc(-c2ccccc2Cl)oc2cccc(O)c12	15	-3	14	8	-6	3	nt	nt	nt	nt
CCc1ccc(Cn2nnc(C(=O)Nc3ccc(OC)cc3OC)c2N)cc1	1	0	3	-5	25*	-9	nt	nt	42*	19
CCOC(=O)Cn1c(COc2ccccc2OC)[n+](C)c2ccccc21	5	0	-4	nt	nt	nt	nt	nt	nt	nt
CCCCCOC(=O)Cn1c(=O)oc2ccccc21	-10	-7	-16	0	-1	8	nt	nt	nt	nt
CCOc1cc(CNCC(C)C)c(Cl)cc1OCC(=O)Nc1ccccc1	-4	-3	-14	6	0	-23	nt	nt	nt	nt
COc1ccc(C2C=C(C34CC5CC(CC(C5)C3)C4)NC(=S)N2)cc1 (centres undefined)	10	14	-13	-12	1	-15	nt	nt	nt	nt
O=C(O)c1ccc(S(=O)(=O)N(CCc2ccccc2)Cc2ccc(Cl)cc2)cc1	3	7	-11	nt	6	45*	32	11	nt	nt
CN(C)CCCN(C(=O)c1ccc(S(=O)(=O)N(C)C2CCCCC2)cc1)c1nc2ccc(Br)cc2s1	0	-15	12	nt	22*	-30	nt	nt	50*	55*
COc1cccc(-c2ccc(=O)n(CC(=O)Nc3ccc(S(=O)(=O)NCC(C)C)cc3)n2)c1	-4	16	4	0	-12	-12	nt	nt	nt	nt
CCN(CC)C(=O)COC(=O)c1cc(-c2ccco2)nc2ccccc12	nt	nt	nt	52*	-13	44*	19	0	nt	nt
SMILES	EBNA-1 inh	HCV core dimer	ZTA counter	EBV gp42 inh	GPR7 antagonist	HCV NS3 hel inh	NS3 hel confirm	FID counter trip	GPR7 antag conf	MCHR1 antagonist	others
COc1cc(NC(=O)c2cccnc2)c(OC)cc1NC(=O)c1ccc(Br)cc1	-2	-2	19	nt	-3	-8	nt	nt	nt	nt
CCCOc1ccccc1NC(=O)c1ccc([N+](=O)[O-])cc1	-2	2	-1	-5	-16	-3	nt	nt	nt	nt
CC(=C\c1ccccc1)/C=C1/SC(=S)N(CCCC(=O)O)C1=O	nt	nt	nt	nt	39*	59*	61*	-10	20	17
O=C(O)CN1C(=O)/C(=C\c2ccccc2OCc2ccc(Cl)cc2)SC1=S	1	15	18	nt	-20	43*	70*	33	nt	nt
O=C(CCCN1C(=O)/C(=C/c2ccco2)SC1=S)Nc1ccccc1C(=O)O	5	6	23	-12	-6	46*	73*	26	nt	nt
CCCN(CCC)C1=CC(=[N+]2CCCC2)CC(C)(C)C1	-7	-3	10	-17	52*	-8	nt	nt	58*	51*
CSc1ccccc1NC(=O)CN1CC(C)OC(C)C1 (centres undefined)	-4	0	6	-8	-12	-12	nt	nt	nt	nt
OC(CNC1Cc2ccccc2C1)COc1ccc(F)cc1 (centres undefined)	-8	1	-6	-10	22*	37*	0	27	5	-4
CCOC(=O)Cc1csc(N/N=C/c2ccccc2)n1	-6	-2	3	-6	-2	1	nt	nt	nt	nt
O=C(O)c1cccc(-n2c(/C=C/c3ccccc3)nc3ccccc3c2=O)c1	3	-2	-20	nt	0	53*	53*	-23	nt	nt	DNA FID DR=>79
CC(C)(/C=N/NC(=O)CSCc1ccc(Cl)cc1)CCC#N	1	3	5	-2	-5	1	nt	nt	nt	nt
O=C(Nc1cccc2ccccc12)c1ccc([N+](=O)[O-])cc1	-1	-3	-9	nt	42*	41*	-12	15	6	18
CN(C)c1ccc(NC(=O)Oc2ccccc2)cc1	52*	-11	+	-31	5	44*	-5	0	nt	nt
